UCH37 DUB inh = inhibitors of human UCH37 deubiquitinase, primary screen, biochemical, Ub-AMC cleavage, fluorescence | actives 0.33% (n = 330,000) | inhibition, % (test concentration not listed) | purified proteasome/UCH37;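 active = mean inhibition over replicate wells above about 20%, limit read from the data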;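 note: 0% = compound-free wells with enzyme and 100% = wells lacking proteasome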
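Test system – human UCH37 enzyme supplied as purified proteasome complex · Incubation – 30 min preincubation with enzyme, 25 min cleavage at room temperature · Detection – AMC fluorescence from Ub-AMC cleavage, excitation 355 nm, emission 460 nm · Benchmarks – no-proteasome wells (full inhibition) and compound-free wells (no inhibition)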
UBC13 polyUb = UBC13 polyubiquitin chain formation inhibitors, primary screen, biochemical, TR-FRET, uHTS; inhibition, % at 20 µM; actives 0.47% (n = 330,000); in the data active = inhibition above about 45%, passing the limit was not always enough
MEKK2 mut-MEK5 = MEK5 binding signal on mutant MEKK2 PB1, primary screen, biochemical, multiplex bead flow cytometry, Alexa488-MEK5; Alexa488-MEK5 binding to MEKK2 mutant; percent response, % at 10 µM; actives 0.35% (n = 290,000); AID 1530, 2009; in the data active = percent response above about 24%, passing the limit was not always enough
MEKK2wt PB1 HTS = modulators of MEK5 binding to wildtype MEKK2, primary screen, biochemical, multiplex bead flow cytometry, Alexa488-MEK5 | Alexa488-MEK5 binding to MEKK2 WT; actives lie on both sides | binding response (% of control), % at 10 µM | actives 1.1% (n = 290,000) | AID 1531, 2009; in the data active = binding response below about 67% or above about 130%
MEKK3 PB1 HTS = modulators of MEKK3-MEK5 PB1 binding, primary screen, biochemical, wildtype MEKK3, multiplex bead flow cytometry, Alexa488-MEK5. Mitogen-activated protein kinase kinase kinase 3 (Homo sapiens), Q99759. bead-based flow cytometry, Alexa488-MEK5 binding to MEKK3; actives lie on both sides; 0 = blocked by unlabeled MEK5, 100 = vehicle. binding response (% of control), % at 10 µM. actives 1.4% (n = 290,000);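 active = binding response more than 3 SD above or below the average of its plate-row segment, actives on both sides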;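 note: Alexa488 bead fluorescence after subtracting the streptavidin-only scavenger bead signal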
Apaf1 inhib = inhibitors of human Apaf-1 apoptosome, primary screen, biochemical, DEVD-Rh110 fluorescence, uHTS | inhibition, % at 20 µM | reconstituted apoptosome caspase-3 activity | actives 0.71% (n = 330,000); active = inhibition of at least 40% at 20 µM;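 note: plate controls were DMSO wells for no effect and DEVD-CHO caspase inhibitor wells for full effect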
Target sequence (O14727 whole entry, looked up): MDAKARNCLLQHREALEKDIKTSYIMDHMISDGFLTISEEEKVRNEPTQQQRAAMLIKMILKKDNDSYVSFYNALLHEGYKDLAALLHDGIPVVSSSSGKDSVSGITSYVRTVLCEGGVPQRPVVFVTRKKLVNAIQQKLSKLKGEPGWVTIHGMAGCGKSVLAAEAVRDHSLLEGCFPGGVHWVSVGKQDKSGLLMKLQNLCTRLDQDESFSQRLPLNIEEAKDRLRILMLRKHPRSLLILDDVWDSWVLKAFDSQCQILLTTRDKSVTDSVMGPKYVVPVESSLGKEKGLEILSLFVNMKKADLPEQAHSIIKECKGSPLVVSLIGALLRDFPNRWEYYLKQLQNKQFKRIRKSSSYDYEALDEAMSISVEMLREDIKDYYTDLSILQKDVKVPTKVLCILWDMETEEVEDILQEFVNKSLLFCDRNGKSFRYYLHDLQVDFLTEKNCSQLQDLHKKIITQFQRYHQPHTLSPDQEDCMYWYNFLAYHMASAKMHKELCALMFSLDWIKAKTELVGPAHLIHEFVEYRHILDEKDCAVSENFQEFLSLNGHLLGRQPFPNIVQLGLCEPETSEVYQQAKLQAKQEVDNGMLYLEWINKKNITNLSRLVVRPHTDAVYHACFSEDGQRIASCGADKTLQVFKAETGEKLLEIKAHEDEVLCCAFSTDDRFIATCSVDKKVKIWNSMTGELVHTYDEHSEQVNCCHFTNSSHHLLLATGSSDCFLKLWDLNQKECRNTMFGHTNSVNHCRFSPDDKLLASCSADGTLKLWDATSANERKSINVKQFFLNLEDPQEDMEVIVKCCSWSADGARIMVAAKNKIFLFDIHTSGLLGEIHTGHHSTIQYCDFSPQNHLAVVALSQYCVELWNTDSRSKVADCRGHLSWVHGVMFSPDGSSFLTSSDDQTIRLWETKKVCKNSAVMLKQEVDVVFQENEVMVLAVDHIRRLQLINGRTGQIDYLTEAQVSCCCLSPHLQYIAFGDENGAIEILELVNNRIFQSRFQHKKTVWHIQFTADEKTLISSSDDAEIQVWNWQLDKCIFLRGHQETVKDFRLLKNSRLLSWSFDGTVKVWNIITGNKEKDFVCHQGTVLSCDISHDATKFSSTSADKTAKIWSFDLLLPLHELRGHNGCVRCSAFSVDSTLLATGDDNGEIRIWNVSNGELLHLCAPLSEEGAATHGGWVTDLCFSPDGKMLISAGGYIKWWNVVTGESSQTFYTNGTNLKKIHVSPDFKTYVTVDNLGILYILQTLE
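detection = Rh110 fluorescence intensity | test system = biochemical Apaf-1 apoptosome reconstitution | also added = cytochrome c and DEVD-Rh110 substrate | schedule = 30 min plus 50 min, RT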
Apaf-1 inh conf = Apaf-1 inhibitors, single-dose retest, confirmation, biochemical, fluorescence, DEVD-Rh110, 20 µM | shares compounds with Apaf1 inhib | reconstituted apoptosome, caspase-3 DEVD-Rh110 fluorescence | inhibition, % at 20 µM | actives 25% (n = 1,800);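 active = mean inhibition of at least 40% at 20 µM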;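 note: plate controls were DMSO wells for no effect and DEVD-CHO caspase inhibitor control wells for full effect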
Rh110 interf inh = Rh110 fluorescence interference by putative Apaf-1 inhibitors, confirmation, artefact control for Apaf-1 inhibitor project, biochemical, 20 µM; activation (fluorescence interference), % at 20 µM; quenched caspase reaction; shares compounds with Apaf1 inhib; 1,800 tested, under 10 active;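 active = signal rise of 40% or more at 20 µM, treated as a fluorescence artifact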
Fluor interf inh = fluorescence interference of Apaf-1 inhibitor hits, dose response, artefact control for Apaf-1 inhibitor project; 460 tested, under 10 active; shares compounds with Apaf1 inhib; fluorescence interference counterscreen, Apaf-1 assay format; AID 588538, 2011; IC50, µM; call rule not given here
UCH37 reconfirm = retest of human UCH37 deubiquitinase inhibitors, confirmation, biochemical, Ub-AMC cleavage rate, fluorescence. shares compounds with UCH37 DUB inh. Proteasome-bound UCH37. inhibition, % at 20 µM. actives 27% (n = 480). AID 624100, 2012;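 active = average inhibition over replicates above about 50%, so the earlier screening hit is confirmed, limit read from the data; inactive = the rest, counted as false positives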;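 note: based on cleavage rate fitted by regression over a 30 min kinetic read; 0% = proteasome plus Ub-AMC and 100% = Ub-AMC without proteasome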
The depositor's hits bear a star; nt = no result given. Shown are actives, neighbours in structure and some others; about 3% of the full set was active somewhere.

SMILES | UCH37 DUB inh | UBC13 polyUb | MEKK2 mut-MEK5 | MEKK2wt PB1 HTS | MEKK3 PB1 HTS | Apaf1 inhib | Apaf-1 inh conf | Rh110 interf inh | others
O=C(O)c1ccc(S(=O)(=O)/N=C2\C=C(Nc3ccccc3F)C(=O)c3ccccc32)cc1 | 93.3* | -168.2 | 0.0 | 95.0 | 100.0 | 96.3* | 98.2* | -3.8 | Fluor interf inh=>100;UCH37 reconfirm=98.6*
Cc1cccc(NC(=O)CN2CCc3cc4c(cc3C2)OCCCO4)c1 | 3.7 | 1.0 | 5.0 | 104.0 | 100.0 | 11.9 | nt | nt
CSCCC(NC(=O)c1ccccc1Br)C(=O)N1CCN(C(C)=O)CC1 (stereo not given) | -0.7 | 1.0 | nt | nt | nt | 48.1* | 37.3 | -1.1
O=C(NNc1cc(N2CCCC2)nc(N2CCCC2)n1)c1ccc([N+](=O)[O-])cc1 | 4.0 | -73.0 | -5.0 | 91.0 | 89.0 | 97.6* | 75.7* | 7.8 | Fluor interf inh=>100
CCCCCCSc1cc(-c2nc3ccc(C)cn3c2NCCCC)ccc1OC | nt | 32.6 | nt | nt | nt | 46.2* | 21.2 | 19.4
CC1CCN(CCCNC(=O)C2CCCN(c3ncnc4c3nc3n4CCCCC3)C2)CC1 (stereo not given) | 0.3 | 12.1 | 0.0 | 104.0 | 100.0 | 8.4 | nt | nt
Cc1ccc(-n2cc(CN(C)Cc3nccn3C)c(-c3ccc(F)cc3)n2)cc1 | 3.0 | 11.0 | 1.0 | 118.0 | 109.0 | 21.9 | nt | nt
CCc1nc(N2CCN(C(C)=O)CC2)c2c3c(sc2n1)CC(C(C)(C)C)CC3 (stereo not given) | -1.8 | 22.4 | 4.0 | 107.0 | 101.0 | 41.8* | 31.2 | 10.5
COc1ccc(OCc2cc(C(=O)N3CCC(OC)CC3)no2)c2ccccc12 | 5.6 | 0.5 | 7.0 | 108.0 | 103.0 | 49.3* | 24.9 | 6.1
Nc1nc2ccccc2n1CCN1CCCC1 | 3.8 | 2.0 | 8.0 | 113.0 | 108.0 | 5.3 | nt | nt
COc1ccc(Oc2ccccc2C=NO)cc1 | 1.0 | nt | nt | nt | nt | nt | nt | nt
CCN1CCN(c2ccc(S(=O)(=O)N3CCOCC3)cc2NC(=O)CC(C)C)CC1 | -2.9 | 24.7 | nt | nt | nt | 50.1* | 36.6 | 4.4
O=C(COC(=O)c1ccccc1OC(F)F)Nc1ccc(N2CCCCC2)cc1 | 4.9 | 7.1 | nt | nt | nt | 17.8 | nt | nt
CCc1ccc(Nc2nnc(SCC(=O)Nc3cccc(S(=O)(=O)NC4=NCCCCC4)c3)s2)cc1 | 7.3 | -3.7 | -1.0 | 111.0 | 99.0 | 30.9 | nt | nt
CCC(C)Oc1ccc(/C=C/c2[nH]c(=O)[nH]c(=O)c2[N+](=O)[O-])cc1OC (stereo not given) | 13.3 | -18.3 | 1.0 | 96.0 | 102.0 | 19.9 | nt | nt
N#Cc1c(N(CCO)CCO)nc(N)c2c(N)nc3c(c12)CC(=O)N3Cc1cccs1 | -115.0 | -1.0 | -11.0 | 89.0 | 88.0 | 72.8* | 42.2* | 12.4 | Fluor interf inh=>100
COc1ccc(Cl)cc1NC(=O)C(C)N1CCN(C/C=C/c2ccccc2)CC1 (stereo not given) | 2.1 | 19.4 | 9.0 | 125.0 | 104.0 | 42.9* | 14.9 | 11.0
COc1cc(OC)c2ccc(=O)oc2c1C(CCN1CCCC(C)C1)c1ccc(N(C)C)cc1 (stereo not given) | -1.0 | 17.6 | 2.0 | 104.0 | 96.0 | 7.3 | nt | nt
CCCOc1cc(NCc2ccccc2)c2ncn(C(C)C)c2c1 | 1.6 | 25.2 | nt | nt | nt | 44.2* | 54.2* | 22.4 | Fluor interf inh=>100
CN(C)c1ccc(N/C=C/C(=O)C(C)(C)C)cc1 | 9.2 | -17.7 | 3.0 | 102.0 | 100.0 | 53.4* | -2.9 | -2.6
CCN(CC)C(=O)C1CCCN(C(=O)Nc2ccc3nsnc3c2)C1 (stereo not given) | -32.7 | 17.6 | 14.0 | 112.0 | 111.0 | 70.9* | 11.8 | 4.9
CC(C)COc1ccc(C(=O)Nc2scc(-c3ccc(Cl)cc3Cl)c2C(N)=O)cc1 | -150.4 | 29.0 | nt | nt | nt | 45.1* | 19.9 | 8.5
CC1(NC(=O)C23CC4CC(CC(C4)C2)C3)CCS(=O)(=O)C1 (stereo not given) | 4.1 | 10.0 | 1.0 | 103.0 | 106.0 | 0.7 | nt | nt
O=C1Nc2ccccc2Nc2ccc([N+](=O)[O-])cc21 | 8.5 | -66.5 | 1.0 | 104.0 | 105.0 | 43.0* | 32.8 | 1.5
CCCCc1ccc(Nc2nc(CCC)cc(=O)[nH]2)cc1 | 0.5 | 11.1 | 5.0 | 101.0 | 110.0 | 40.0* | 33.8 | 4.7
SMILES | UCH37 DUB inh | UBC13 polyUb | MEKK2 mut-MEK5 | MEKK2wt PB1 HTS | MEKK3 PB1 HTS | Apaf1 inhib | Apaf-1 inh conf | Rh110 interf inh | others
Cc1ccccc1NC1=C/C(=N\S(=O)(=O)c2cccs2)c2ccccc2C1=O | 78.0* | -167.4 | -3.0 | 91.0 | 99.0 | 97.0* | 98.8* | -7.5 | Fluor interf inh=>100;UCH37 reconfirm=2.6
c1cc2c3c(cccc3c1)NC1(CCCCCC1)N2 | -183.7 | -27.9 | -7.0 | 86.0 | 87.0 | 49.0* | 57.4* | -3.7 | Fluor interf inh=>100
COCCOc1cc(NCc2ccccc2)c2ncn(C(C)C)c2c1 | 0.4 | -7.3 | nt | nt | nt | 68.1* | 28.7 | 0.7
COc1ccc2nc3cccc(OC)c3nc2c1 | 3.1 | -54.6 | -13.0 | 70.0 | 57.0 | 96.6* | 26.9 | 0.8
Oc1ccc(N=Cc2ccc(OCc3ccccc3)cc2)cc1 | 5.7 | -5.2 | -3.0 | 98.0 | 101.0 | 92.7* | 16.7 | -4.1
Cc1[nH]n(-c2ccccc2)c(=O)c1C(C[N+](=O)[O-])c1ccc(F)cc1 (stereo not given) | 10.3 | -19.6 | -2.0 | 97.0 | 96.0 | 93.8* | 22.3 | 9.1
CC1=NN(c2ccc(C(=O)O)cc2)C(=O)/C1=C\c1ccc(OC(=O)c2cccs2)cc1 | 6.8 | -55.3 | 1.0 | 95.0 | 97.0 | 75.3* | 12.8 | 2.8
Cc1cc(NC(=O)c2cc(-c3ccncc3)nc3c(C)cccc23)no1 | -37.1 | 23.2 | -9.0 | 86.0 | 87.0 | 7.3 | nt | nt
CCc1ccc2[nH]c(=O)c(CN(Cc3ccccc3OC)C(=O)Nc3ccccc3OC)cc2c1 | -1.2 | -11.4 | -1.0 | 94.0 | 94.0 | 24.1 | nt | nt

Screening results: PubChem, several laboratories
